We go through 16 molecules from PubChem BioAssay.

What is called viability is a read-out of living cells in per cent, often relative to untreated cells. For orientation: inhibition means the change of the read-out against control, counted positive when it falls.

SMILES strings stand for the structures. Activity calls are given as the source filed them.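 The calls were made as follows, unless noted: active = viability loss from added drug above about 55%, and viability with drug at most 40%, in both replicates (limit read from the data, passing the limit was not always enough); inconclusive = both conditions met in only one replicate; inactive = neither replicate meets both conditions.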

Assay [1] in a line: Her2 expression decrease, cell viability multiplex – SKBR3 breast tumor cells, AlphaScreen, ATP viability, primary screen (AID 461;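 active = Her2 level under about 52% in both replicate screens, with viability over 70% of control, limit read from the data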;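 as to Her2 level: lower value means less Her2 protein in the cells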;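 as to viability: percent of carrier control wells set as 100% viability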). As to conditions: SKBR3 Her2 protein level, 18-24 h, measured here: SKBR3 viability, ATP luminescence, at 10 µM. Background: Bead proximity is the source of the signal in Alpha formats.
The target in assay [2] is Receptor tyrosine-protein kinase erbB-2 (Homo sapiens) (UniProt P04626). Described as above. The note with it: 18-24 h, at 10 µM, stronger effect = lower value.
A short description of assay [3]: reduced viability of SK-BR-3 breast cancer cells – cell-based, 24 h, human, pilot screen (AID 572;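 active = viability at or below 10% of carrier control in both of two separate runs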;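 also: compound exposure lasted between 18 and 24 h rather than exactly 24 h; 100% = carrier-treated control wells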). The note with it: SK-BR-3 viability, CellTiter-Glo luminescence, at 10 µM, stronger effect = lower value.
A short description of assay [4]: HUVEC growth inhibition – cell-based, human, primary screen (AID 575;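 active = viability at or below 30% in both replicate assays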;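 also: 100% = median of untreated cell wells with 0.1% DMSO on each plate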). As to conditions: HUVEC proliferation, CellTiter-Glo luminescence, 72 h; at 10 µM; stronger effect = lower value. The gist of the method:
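Test system: HUVEC primary cells. Quantity: 1250 endothelial cells in each well. Dosing: single-point 10 µM, DMSO 0.1% final. Incubation: 72 h treatment at 37 °C. Measured by: CTG luminescence. Control set: DMSO cell controls and MePR drug controls. Plate: collagen-coated 384-well format.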
For orientation: In ATP-based viability assays light output follows the ATP content of the culture.

Assay [5] can be described thus: H69AR cell proliferation blockers – human, duplicate replicates, primary screen (AID 580;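 active = viability at or under a set limit in both replicates, limit being median viability minus 3 SD, cut at about 48% in these data, passing the limit was not always enough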;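 also: 100% = mean luminescence of untreated wells and 0% = no signal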). As to conditions: H69AR lung tumor cells viability, ATP luminescence, 72 h; at 10 µM; stronger effect = lower value.
A short description of assay [6]: MRP1 drug-resistance reversers in H69AR cells – cell-based, doxorubicin co-treatment, pilot screen (AID 601). The note with it: CellTiter-Glo, 72 h, at 10 µM; for differential viability (reversal): stronger effect = higher value.
Assay [7] can be described thus: yeast transport mutant growth inhibition pilot in 384-well plates, post-Golgi transport modulator project (AID 636; in the data active = inhibition above about 31%). As to conditions: absorbance 615 nm, about 18 h, stronger effect = higher value.
A short description of assay [8]: growth suppression of yeast trafficking mutant, preliminary HTS, modulators of trafficking downstream of Golgi apparatus project, 1536-format plate, OD 615 nm (AID 637; in the data active = inhibition above about 30%). The note with it: yeast transport mutant growth, absorbance 615 nm, 18 h; stronger effect = higher value.
The mark [9] stands for this setting: H69AR cells + 2 uM doxorubicin, measured here: viability with 2 uM doxorubicin, stronger effect = lower value.
Setting [10] is: H69AR cells, compound alone cytotoxicity.

Sequence of Receptor tyrosine-protein kinase erbB-2 (Homo sapiens) (P04626 whole entry, looked up): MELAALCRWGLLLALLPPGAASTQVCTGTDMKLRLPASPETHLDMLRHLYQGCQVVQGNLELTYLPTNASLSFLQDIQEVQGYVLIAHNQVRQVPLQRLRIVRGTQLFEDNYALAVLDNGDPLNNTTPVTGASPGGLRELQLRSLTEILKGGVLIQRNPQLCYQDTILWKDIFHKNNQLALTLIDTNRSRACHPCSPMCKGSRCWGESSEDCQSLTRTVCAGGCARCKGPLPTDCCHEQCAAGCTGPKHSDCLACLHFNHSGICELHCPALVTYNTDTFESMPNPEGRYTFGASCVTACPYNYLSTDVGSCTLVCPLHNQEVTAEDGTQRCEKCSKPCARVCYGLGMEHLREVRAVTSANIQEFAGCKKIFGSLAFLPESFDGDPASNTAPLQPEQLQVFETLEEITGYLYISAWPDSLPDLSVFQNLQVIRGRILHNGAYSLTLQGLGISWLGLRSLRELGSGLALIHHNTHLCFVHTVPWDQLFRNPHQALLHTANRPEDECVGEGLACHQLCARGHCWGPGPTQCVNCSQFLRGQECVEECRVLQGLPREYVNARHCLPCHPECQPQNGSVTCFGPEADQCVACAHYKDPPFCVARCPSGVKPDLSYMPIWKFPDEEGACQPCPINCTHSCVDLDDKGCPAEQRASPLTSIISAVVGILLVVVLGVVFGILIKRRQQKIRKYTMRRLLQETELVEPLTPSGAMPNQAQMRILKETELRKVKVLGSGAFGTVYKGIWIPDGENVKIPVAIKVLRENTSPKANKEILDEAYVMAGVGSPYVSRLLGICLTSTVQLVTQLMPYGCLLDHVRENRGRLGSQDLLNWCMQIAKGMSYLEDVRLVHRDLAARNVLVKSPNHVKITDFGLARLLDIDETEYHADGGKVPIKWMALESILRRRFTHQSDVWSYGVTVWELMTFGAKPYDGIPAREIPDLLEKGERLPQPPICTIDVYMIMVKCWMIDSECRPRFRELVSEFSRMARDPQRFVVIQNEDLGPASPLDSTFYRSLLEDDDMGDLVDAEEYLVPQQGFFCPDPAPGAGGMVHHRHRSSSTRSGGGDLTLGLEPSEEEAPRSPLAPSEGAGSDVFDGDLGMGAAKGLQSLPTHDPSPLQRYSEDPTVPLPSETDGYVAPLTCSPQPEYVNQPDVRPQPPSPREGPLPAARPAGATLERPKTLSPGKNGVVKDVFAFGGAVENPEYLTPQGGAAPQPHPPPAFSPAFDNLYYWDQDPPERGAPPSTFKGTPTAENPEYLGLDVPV

With `O=C(CNS(=O)(=O)c1ccccc1)NCc1ccccn1`, the viability in assay [1] was 84%; in assay [3], 84% (inactive); in assay [4], 96.2% (inactive); in assay [5] it was 102% (inactive); in assay [6] (setting [9]) it was 93.2%; in assay [6] (setting [10]), 102%. The Her2 level in assay [2] was 76.5% (inactive). For the same molecule, the differential viability (reversal) in assay [6] (H69AR cells + 2 uM doxorubicin) is 8.75% (inactive). Moreover, the inhibition was -2.27% (inactive) in assay [7] and 1.45% (inactive) in assay [8].

For `O=C(Cn1ncc2c(=O)oc3ccccc3c21)Nc1nc2ccccc2s1`, the viability was 113% in assay [1]; 113% (inactive) in assay [3]; 97.2% (inactive) in assay [4]; 102% (inactive) in assay [5]; 94.9% in assay [6] (setting [9]); 102% in assay [6] (setting [10]). For the same molecule, the Her2 level in assay [2] was 102% (inactive). For the same molecule, in assay [6] (H69AR cells + 2 uM doxorubicin), the differential viability (reversal) was 7.33% (inactive). Besides, the inhibition in assay [7] is -8.08% (inactive); in assay [8] it was -3.65% (inactive).

`O=C(NCc1ccc(Cl)cc1)c1ccc(COCC(F)(F)F)o1`: the viability in assay [1] was 100%; in assay [3] it was 100% (inactive); in assay [4], 88.5% (inactive); in assay [5] it was 101% (inactive); in assay [6] (setting [9]) it was 79.7%; in assay [6] (setting [10]), 101%. The Her2 level in assay [2] was 91% (inactive). Besides, the differential viability (reversal) in assay [6] (H69AR cells + 2 uM doxorubicin) is 20.9% (inactive). Moreover, the inhibition in assay [7] is -1.45% (inactive); in assay [8], -5.27% (inactive).

As to `COc1ccc(S(=O)(=O)NC2CCCCC2)c(C)c1C`, the viability was 104% in assay [1]; 104% (inactive) in assay [3]; 90% (inactive) in assay [4]; 96.3% (inactive) in assay [5]; 87.7% in assay [6] (setting [9]); 96.3% in assay [6] (setting [10]). The Her2 level in assay [2] is 91% (inactive). Moreover, the differential viability (reversal) in assay [6] (H69AR cells + 2 uM doxorubicin) was 8.58% (inactive). Further, the inhibition in assay [7] is -2.89% (inactive); in assay [8], -2.9% (inactive).

Take `CC1Cc2ccccc2N1C(=O)CSc1nc2ccccc2n1CC(=O)N1CCOCC1` (stereo not given): the viability in assay [1] is 97%; in assay [3] it was 97% (inactive); in assay [4], 94% (inactive); in assay [5] it was 97.8% (inactive); in assay [6] (setting [9]) it was 90.8%; in assay [6] (setting [10]), 97.8%. Also, the Her2 level in assay [2] is 91% (inactive). The differential viability (reversal) in assay [6] (H69AR cells + 2 uM doxorubicin) is 7% (inactive). The inhibition in assay [7] is -6.13% (inactive); in assay [8] it was 3.77% (inactive).

For the molecule `CCCN1C(=O)c2cc(C(=O)O)ccc2C1O` (stereo not given), the viability was 113% in assay [1]; 113% (inactive) in assay [3]; 90.1% (inactive) in assay [4]; 103% (inactive) in assay [5]; 84.1% in assay [6] (setting [9]); 103% in assay [6] (setting [10]). Besides, the Her2 level in assay [2] was 100% (inactive). Also, the differential viability (reversal) in assay [6] (H69AR cells + 2 uM doxorubicin) is 18.7% (inactive). For the same molecule, the inhibition is -1.07% (inactive) in assay [7] and 1.48% (inactive) in assay [8].

In the case of `COc1ccc(C(=O)Nn2c(SCC(=O)NCC3CCCO3)nc3ccccc3c2=O)cc1` (stereo not given), the viability is 92.5% in assay [1]; 92.5% (inactive) in assay [3]; 76.8% (inactive) in assay [4]; 83.8% (inactive) in assay [5]; 74.5% in assay [6] (setting [9]); 83.8% in assay [6] (setting [10]). The Her2 level in assay [2] was 95% (inactive). For the same molecule, the differential viability (reversal) in assay [6] (H69AR cells + 2 uM doxorubicin) was 9.29% (inactive). Moreover, the inhibition in assay [7] is -6.53% (inactive); in assay [8], -0.81% (inactive).

On to `CC(C)(C)n1nnnc1C(c1cccs1)N1CCN(Cc2ccccc2)CC1` (stereo not given), for which the viability is 90% in assay [1]; 90% (inactive) in assay [3]; 86% (inactive) in assay [4]; 84.3% (inactive) in assay [5]; 83.6% in assay [6] (setting [9]); 84.3% in assay [6] (setting [10]). The Her2 level in assay [2] is 98.5% (inactive). The differential viability (reversal) in assay [6] (H69AR cells + 2 uM doxorubicin) was 0.73% (inactive). Moreover, the results for the inhibition in assay [7] and in assay [8] were -4.16% (inactive) and -2.86% (inactive), respectively.

Regarding `COc1ccc(-n2nc(C(=O)NCC(=O)NCC3CCCO3)c3ccccc3c2=O)cc1` (stereo not given), the viability in assay [1] was 120%; in assay [3], 120% (inactive); in assay [4], 103% (inactive); in assay [5], 85.5% (inactive); in assay [6] (setting [9]) it was 92.2%; in assay [6] (setting [10]), 85.5%. The Her2 level in assay [2] is 86.5% (inactive). In assay [6] (H69AR cells + 2 uM doxorubicin), the differential viability (reversal) was -6.73% (inactive). Besides, the inhibition in assay [7] is -0.78% (inactive); in assay [8] it was 1.15% (inactive).

`CC1(C)CC(=O)CC(C)(C)N1OC(=O)c1ccccn1`: the viability in assay [1] is 106%; in assay [3], 106% (inactive); in assay [4], 94% (inactive); in assay [5], 102% (inactive); in assay [6] (setting [9]), 93.6%; in assay [6] (setting [10]), 102%. Moreover, in assay [2], the Her2 level is 94% (inactive). For the same molecule, the differential viability (reversal) in assay [6] (H69AR cells + 2 uM doxorubicin) was 8.9% (inactive). Moreover, the inhibition in assay [7] was -2.3% (inactive); in assay [8], 5.74% (inactive).

As to `O=C1NCCCc2c1no[n+]2[O-]`, the viability in assay [1] is 100%; in assay [3] it was 100% (inactive); in assay [4] it was 84.1% (inactive); in assay [5], 104% (inactive); in assay [6] (setting [9]), 99.2%; in assay [6] (setting [10]), 104%. Moreover, the Her2 level in assay [2] is 103% (inactive). For the same molecule, in assay [6] (H69AR cells + 2 uM doxorubicin), the differential viability (reversal) is 4.5% (inactive). The inhibition in assay [7] was -0.13% (inactive); in assay [8] it was -3.71% (inactive).

With `Cc1nnc2ccc(N3CCC4(CC3)OCCO4)nn12`, the viability in assay [1] is 101%; in assay [3] it was 101% (inactive); in assay [4] it was 100% (inactive); in assay [5], 108% (inactive); in assay [6] (setting [9]), 96.5%; in assay [6] (setting [10]) it was 108%. In addition, in assay [2], the Her2 level was 89.5% (inactive). Further, the differential viability (reversal) in assay [6] (H69AR cells + 2 uM doxorubicin) is 11.1% (inactive). The inhibition in assay [7] is -6.22% (inactive); in assay [8], -3% (inactive).

With `Nc1nnc(SCCOc2ccccc2)s1`, the viability was 86.5% in assay [1]; 86.5% (inactive) in assay [3]; 72.1% (inactive) in assay [4]; 97.4% (inactive) in assay [5]; 88.2% in assay [6] (setting [9]); 97.4% in assay [6] (setting [10]). Also, the Her2 level in assay [2] is 80% (inactive). Also, the differential viability (reversal) in assay [6] (H69AR cells + 2 uM doxorubicin) was 9.2% (inactive). Also, the inhibition in assay [7] was -3.82% (inactive); in assay [8] it was -2.73% (inactive).

In the case of `COC(=O)c1ccc(Oc2nc(NC(C)C)nc(N(C)C)n2)cc1`, the viability in assay [1] was 102%; in assay [3] it was 102% (inactive); in assay [4] it was 97.2% (inactive); in assay [5], 89.5% (inactive); in assay [6] (setting [9]) it was 97.1%; in assay [6] (setting [10]) it was 89.5%. Also, the Her2 level in assay [2] is 91.5% (inactive). For the same molecule, in assay [6] (H69AR cells + 2 uM doxorubicin), the differential viability (reversal) was -7.6% (inactive). Moreover, the inhibition in assay [7] is -5.14% (inactive); in assay [8] it was -2.46% (inactive).

As to `O=S(CC(O)COCc1ccc(Cl)cc1)c1ccccn1` (stereo not given), the viability in assay [1] is 100%; in assay [3], 100% (inactive); in assay [4], 111% (inactive); in assay [5], 93% (inactive); in assay [6] (setting [9]) it was 91.5%; in assay [6] (setting [10]), 93%. The Her2 level in assay [2] was 90.5% (inactive). The differential viability (reversal) in assay [6] (H69AR cells + 2 uM doxorubicin) is 1.46% (inactive). Moreover, the inhibition in assay [7] is -1.95% (inactive); in assay [8], -3.93% (inactive).

As for `O=C1c2ccccc2C(=O)N1OCc1ccccc1`, the viability is 95.5% in assay [1]; 95.5% (inactive) in assay [3]; 101% (inactive) in assay [4]; 92.2% (inactive) in assay [5]; 92.9% in assay [6] (setting [9]); 92.2% in assay [6] (setting [10]). Further, in assay [2], the Her2 level is 91.5% (inactive). Moreover, the differential viability (reversal) in assay [6] (H69AR cells + 2 uM doxorubicin) is -0.76% (inactive). Also, the inhibition was -6.18% (inactive) in assay [7] and 3.93% (inactive) in assay [8].
